# In ChEMBL document CHEMBL2311499, “Synthesis, antiproliferative activity and tubulin targeting effect of acridinone and dioxophenothiazine derivatives” (Eur J Med Chem, 2013):
# Calls of active or inactive are those of the source. No cut-off for these calls is given here.
# Columns and labels:
# HT-29 [1] = experiment: Cell cycle arrest in human HT-29 cells assessed as accumulation at S phase at 5 uM after 24 hrs flow cytometry; type: functional
# Method in brief: (§1)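 Flow cytometry: 2.5–4 × 10⁵ cells were seeded in 6-well plates, grown 24 h, then treated for 24 h. Floating and adherent cells were pooled and fixed in cold 70% ethanol for 24 h. Results are reported as the percentage of cells in sub-G1, G1, S and G2 phases.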
# [2] = target: DNA topoisomerase 2-alpha (Homo sapiens) (UniProt P11388); experiment: Inhibition of human topoisomerase 2-mediated supercoiled plasmid DNA cleavage at 50 uM after 30 min by agarose gel electrophoresis
# HL-60 [3] = experiment: Cell cycle arrest in human HL60 cells assessed as accumulation at G2 phase at 5 uM after 24 hrs flow cytometry; type: functional; method in brief: as §1
# HT-29 [4] = experiment: Cell cycle arrest in human HT-29 cells assessed as accumulation at sub-G1 phase at 5 uM after 24 hrs flow cytometry; type: functional; method in brief: as §1
# HT-29 [5] = experiment: Cell cycle arrest in human HT-29 cells assessed as accumulation at G1 phase at 5 uM after 24 hrs flow cytometry; type: functional; method in brief: as §1
# HL-60 [6] = experiment: Cell cycle arrest in human HL60 cells assessed as accumulation at sub-G1 phase at 5 uM after 24 hrs flow cytometry; type: functional; method in brief: as §1
# CAL-33 [7] = experiment: Cell cycle arrest in human CAL33 cells assessed as accumulation at G2 phase at 0.5 uM after 24 hrs flow cytometry
# PC-3 = experiment: Antiproliferative activity against human PC3 cells after 72 hrs by MTT assay; type: functional, cell-based; settings: PC-3, 72 h
# Method in brief: (§2)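 MTT viability readout. Cells were seeded at (1.6–1.8) × 10⁴ per well in medium with 10% FBS. After 72 h they were serum-deprived, then treated next day with a range of concentrations. MTT (4 mg/mL) was added for 4 h at 37 °C, 5% CO₂, followed by SDS/HCl lysis and absorbance at 570 nm. IC50 is the concentration giving 50% inhibition of proliferation relative to untreated controls.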
# HT-29 [8] = experiment: Cell cycle arrest in human HT-29 cells assessed as accumulation at sub-G1 phase at 0.5 uM after 24 hrs flow cytometry; type: functional; method in brief: as §1
# HL-60 [9] = experiment: Cell cycle arrest in human HL60 cells assessed as accumulation at S phase at 5 uM after 24 hrs flow cytometry; type: functional; method in brief: as §1
# HT-29 [10] = experiment: Cell cycle arrest in human HT-29 cells assessed as accumulation at G1 phase at 0.5 uM after 24 hrs flow cytometry; type: functional; method in brief: as §1
# HT-29 [11] = experiment: Antiproliferative activity against human HT-29 cells after 72 hrs by MTT assay; type: functional, cell-based; settings: HT-29, 72 h
# Method in brief: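 HT29 cells were seeded at (1.6–1.8) × 10⁴ per well in medium with 10% FBS, serum-starved after 72 h, and treated the following day for 72 h. Viability was read by MTT (4 mg/mL, 4 h, 37 °C, 5% CO₂) with SDS/HCl solubilisation and absorbance at 570 nm. IC50 is the concentration giving 50% inhibition of proliferation relative to untreated controls.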
# HL-60 [12] = experiment: Antiproliferative activity against human HL60 cells after 72 hrs by MTT assay; type: functional, cell-based; settings: HL-60, 72 h; method in brief: as §2
# HL-60 [13] = experiment: Cell cycle arrest in human HL60 cells assessed as accumulation at sub-G1 phase at 0.5 uM after 24 hrs flow cytometry; type: functional; method in brief: as §1
# HL-60 [14] = experiment: Cell cycle arrest in human HL60 cells assessed as accumulation at G1 phase at 5 uM after 24 hrs flow cytometry; type: functional; method in brief: as §1
# DU-145 = experiment: Antiproliferative activity against human DU145 cells after 72 hrs by MTT assay; type: functional, cell-based; settings: DU-145, 72 h; method in brief: as §2
# HT-29 [15] = experiment: Cell cycle arrest in human HT-29 cells assessed as accumulation at G2 phase at 5 uM after 24 hrs flow cytometry; type: functional; method in brief: as §1
# HL-60 [16] = experiment: Cell cycle arrest in human HL60 cells assessed as accumulation at G2 phase at 0.5 uM after 24 hrs flow cytometry; type: functional; method in brief: as §1
# CAL-33 [17] = experiment: Antiproliferative activity against human CAL33 cells after 72 hrs by MTT assay; type: functional, cell-based; settings: CAL-33, 72 h; method in brief: as §2
# HL-60 [18] = experiment: Cell cycle arrest in human HL60 cells assessed as accumulation at G1 phase at 0.5 uM after 24 hrs flow cytometry; type: functional; method in brief: as §1
# HT-29 [19] = experiment: Cell cycle arrest in human HT-29 cells assessed as accumulation at S phase at 0.5 uM after 24 hrs flow cytometry; type: functional; method in brief: as §1
# HL-60 [20] = experiment: Cell cycle arrest in human HL60 cells assessed as accumulation at S phase at 0.5 uM after 24 hrs flow cytometry; type: functional; method in brief: as §1
# [21] = Inhibition of bovine tubulin polymerization after 1 hr; set-up: species or system Bos taurus
# CAL-33 [22] = experiment: Cell cycle arrest in human CAL33 cells assessed as accumulation at G1 phase at 0.5 uM after 24 hrs flow cytometry; type: functional; method in brief: as §1
# CAL-33 [23] = experiment: Cell cycle arrest in human CAL33 cells assessed as accumulation at sub-G1 phase at 0.5 uM after 24 hrs flow cytometry; type: functional; method in brief: as §1
# CAL-33 [24] = experiment: Cell cycle arrest in human CAL33 cells assessed as accumulation at G2 phase at 0.5 uM after 24 hrs flow cytometry; type: functional; method in brief: as §1
# CAL-33 [25] = experiment: Cell cycle arrest in human CAL33 cells assessed as accumulation at S phase at 0.5 uM after 24 hrs flow cytometry; type: functional; method in brief: as §1
# HT-29 [26] = experiment: Cell cycle arrest in human HT-29 cells assessed as accumulation at G2 phase at 0.5 uM after 24 hrs flow cytometry; type: functional; method in brief: as §1
# CAL-33 [27] = experiment: Cell cycle arrest in human CAL33 cells assessed as accumulation at G2 phase at 5 uM after 24 hrs flow cytometry; type: functional; method in brief: as §1
# CAL-33 [28] = experiment: Cell cycle arrest in human CAL33 cells assessed as accumulation at sub-G1 phase at 5 uM after 24 hrs flow cytometry; type: functional; method in brief: as §1
# CAL-33 [29] = experiment: Cell cycle arrest in human CAL33 cells assessed as accumulation at G1 phase at 5 uM after 24 hrs flow cytometry; type: functional; method in brief: as §1
# CAL-33 [30] = experiment: Cell cycle arrest in human CAL33 cells assessed as accumulation at S phase at 5 uM after 24 hrs flow cytometry; type: functional; method in brief: as §1
# DNA topoisomerase 2-alpha (Homo sapiens), sequence (P11388 whole entry): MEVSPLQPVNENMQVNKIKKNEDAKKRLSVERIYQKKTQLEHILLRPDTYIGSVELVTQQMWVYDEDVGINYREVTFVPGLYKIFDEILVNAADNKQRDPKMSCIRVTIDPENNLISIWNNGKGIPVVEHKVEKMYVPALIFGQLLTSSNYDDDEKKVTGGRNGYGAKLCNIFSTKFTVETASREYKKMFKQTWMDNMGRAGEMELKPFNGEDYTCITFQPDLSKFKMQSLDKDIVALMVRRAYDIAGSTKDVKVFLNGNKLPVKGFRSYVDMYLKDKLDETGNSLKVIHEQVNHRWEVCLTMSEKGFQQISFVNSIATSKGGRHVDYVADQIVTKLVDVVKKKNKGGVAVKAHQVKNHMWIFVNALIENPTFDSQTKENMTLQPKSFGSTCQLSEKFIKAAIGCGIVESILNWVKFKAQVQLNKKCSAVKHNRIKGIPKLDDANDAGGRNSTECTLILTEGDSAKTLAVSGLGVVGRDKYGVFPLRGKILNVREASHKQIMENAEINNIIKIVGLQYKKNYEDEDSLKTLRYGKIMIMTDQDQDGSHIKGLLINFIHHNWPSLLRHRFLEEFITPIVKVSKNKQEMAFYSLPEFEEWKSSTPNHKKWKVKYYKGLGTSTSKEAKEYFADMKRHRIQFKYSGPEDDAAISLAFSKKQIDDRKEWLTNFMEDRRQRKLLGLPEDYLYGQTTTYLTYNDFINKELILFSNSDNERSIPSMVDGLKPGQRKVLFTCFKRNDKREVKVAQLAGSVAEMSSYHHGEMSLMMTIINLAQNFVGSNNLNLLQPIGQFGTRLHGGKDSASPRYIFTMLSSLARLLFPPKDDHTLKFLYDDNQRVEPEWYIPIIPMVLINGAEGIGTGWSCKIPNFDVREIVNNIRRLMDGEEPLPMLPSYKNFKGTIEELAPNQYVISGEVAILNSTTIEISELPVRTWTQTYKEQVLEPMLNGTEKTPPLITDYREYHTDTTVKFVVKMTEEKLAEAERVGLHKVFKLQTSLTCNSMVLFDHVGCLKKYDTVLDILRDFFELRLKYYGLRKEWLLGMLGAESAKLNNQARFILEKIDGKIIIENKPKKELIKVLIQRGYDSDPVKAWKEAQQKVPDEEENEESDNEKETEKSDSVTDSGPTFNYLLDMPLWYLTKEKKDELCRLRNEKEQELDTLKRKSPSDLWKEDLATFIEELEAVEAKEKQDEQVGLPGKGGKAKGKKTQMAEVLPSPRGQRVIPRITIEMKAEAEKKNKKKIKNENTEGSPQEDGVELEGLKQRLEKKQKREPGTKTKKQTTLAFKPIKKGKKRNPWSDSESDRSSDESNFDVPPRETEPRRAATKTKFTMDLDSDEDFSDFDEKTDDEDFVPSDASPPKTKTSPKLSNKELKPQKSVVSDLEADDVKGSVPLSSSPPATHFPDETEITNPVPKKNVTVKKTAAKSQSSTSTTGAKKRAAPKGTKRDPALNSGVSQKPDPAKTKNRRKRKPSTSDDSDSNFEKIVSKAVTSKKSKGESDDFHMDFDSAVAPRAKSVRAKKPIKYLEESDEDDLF
smiles,measurement,setting,value
COc1ccc(CCc2cccc3c2Nc2ccccc2S3(=O)=O)cc1,Activity,HT-29 [1],2.46%
same,inhibition,[2],Active
same,Activity,HL-60 [3],14.77%
same,Activity,HT-29 [4],0.47%
same,Activity,HT-29 [5],8.63%
same,Activity,HL-60 [6],34.12%
same,Activity,CAL-33 [7],15.95%
same,IC50,PC-3,> 50000 nM
same,Activity,HT-29 [8],1.63%
same,Activity,HL-60 [9],24.77%
same,Activity,HT-29 [10],73.56%
same,IC50,HT-29 [11],870 nM
same,IC50,HL-60 [12],1650 nM
same,Activity,HL-60 [13],8.22%
same,Activity,HL-60 [14],26.83%
same,IC50,DU-145,810 nM
same,Activity,HT-29 [15],87.92%
same,Activity,HL-60 [16],12.4%
same,IC50,CAL-33 [17],627 nM
same,Activity,HL-60 [18],57.66%
same,Activity,HT-29 [19],8.63%
same,Activity,HL-60 [20],21.83%
same,IC50,[21],> 10000 nM
O=S1(=O)c2ccccc2Nc2c(CCc3ccc(O)c(O)c3)cccc21,IC50,HT-29 [11],> 100000 nM
same,IC50,[21],> 10000 nM
O=c1c2ccccc2[nH]c2c(CCc3ccc(O)c(O)c3)cccc12,IC50,HT-29 [11],> 50000 nM
same,IC50,[21],> 10000 nM
COc1ccc(CCc2cccc3c(=O)c4ccccc4[nH]c23)cc1OC,IC50,HT-29 [11],> 50000 nM
same,IC50,[21],> 10000 nM
COc1ccc(CCc2cccc3c2Nc2ccccc2S3(=O)=O)cc1OC,IC50,HT-29 [11],> 50000 nM
same,IC50,[21],> 10000 nM
COc1cc(CCc2cccc3c(=O)c4ccccc4[nH]c23)cc(OC)c1OC,inhibition,[2],Active
same,IC50,PC-3,> 100000 nM
same,IC50,HT-29 [11],> 100000 nM
same,IC50,HL-60 [12],> 50000 nM
same,IC50,DU-145,> 100000 nM
same,IC50,CAL-33 [17],> 100000 nM
same,IC50,[21],> 10000 nM
COc1ccc(CCN2C=CC=C3C2=Nc2ccccc2OS3(=O)=O)cc1,IC50,PC-3,475 nM
same,IC50,HT-29 [11],24 nM
same,IC50,DU-145,17 nM
same,IC50,[21],2400 nM
COc1cc(CCc2cccc3c2Nc2ccccc2S3(=O)=O)cc(OC)c1OC,IC50,HT-29 [11],> 100000 nM
same,IC50,[21],> 10000 nM
CCC1=C[C@@H]2CN(C1)Cc1c([nH]c3ccccc13)[C@@](C(=O)OC)(c1cc3c(cc1OC)N(C)[C@H]1[C@@](O)(C(=O)OC)[C@H](OC(C)=O)[C@]4(CC)C=CCN5CC[C@]31[C@@H]54)C2 [VINORELBINE],Activity,CAL-33 [22],9.96%
same,Activity,CAL-33 [23],24.44%
same,Activity,CAL-33 [24],72.8%
same,Activity,HT-29 [8],1.39%
same,Activity,HT-29 [10],21.42%
same,Activity,CAL-33 [25],17.62%
same,Activity,HT-29 [26],72.85%
same,Activity,HT-29 [19],3.41%
COc1ccc(CCc2cccc3c(=O)c4ccccc4[nH]c23)cc1,Activity,HT-29 [1],4.6%
same,inhibition,[2],Active
same,Activity,CAL-33 [22],4%
same,Activity,HL-60 [3],15.2%
same,Activity,HT-29 [4],0.83%
same,Activity,HT-29 [5],21.11%
same,Activity,HL-60 [6],34.34%
same,Activity,CAL-33 [23],9.84%
same,Activity,CAL-33 [27],35.16%
same,IC50,PC-3,750 nM
same,Activity,CAL-33 [24],57.42%
same,Activity,HT-29 [8],0.65%
same,Activity,HL-60 [9],26.55%
same,Activity,HT-29 [10],14.55%
same,IC50,HT-29 [11],51 nM
same,IC50,HL-60 [12],100 nM
same,Activity,HL-60 [13],37.16%
same,Activity,HL-60 [14],24.4%
same,IC50,DU-145,50 nM
same,Activity,HT-29 [15],73.1%
same,Activity,HL-60 [16],19.58%
same,Activity,CAL-33 [25],28.46%
same,Activity,CAL-33 [28],22.73%
same,IC50,CAL-33 [17],37 nM
same,Activity,HL-60 [18],25.15%
same,Activity,HT-29 [26],81.81%
same,Activity,HT-29 [19],2.75%
same,Activity,HL-60 [20],18.5%
same,Activity,CAL-33 [29],8.35%
same,Activity,CAL-33 [30],33.12%
same,IC50,[21],> 10000 nM
COc1ccc(CCc2cccc3c2Nc2ccccc2S3(=O)=O)cc1O,IC50,HT-29 [11],7200 nM
same,IC50,[21],1250 nM
CC(=O)O[C@@]12CO[C@@H]1C[C@H](O)[C@@]1(C)C(=O)[C@H](O)C3=C(C)[C@@H](OC(=O)[C@H](O)[C@@H](NC(=O)OC(C)(C)C)c4ccccc4)C[C@@](O)([C@@H](OC(=O)c4ccccc4)[C@H]21)C3(C)C.O.O.O [DOCETAXEL],Activity,CAL-33 [22],4.99%
same,Activity,CAL-33 [23],17.11%
same,Activity,CAL-33 [24],88.2%
same,Activity,HT-29 [8],0.86%
same,Activity,HT-29 [10],7.85%
same,Activity,CAL-33 [25],15.41%
same,Activity,HT-29 [26],88.24%
same,Activity,HT-29 [19],2.76%
COc1ccc(CCc2cccc3c(=O)c4ccccc4[nH]c23)cc1O,IC50,HT-29 [11],12000 nM
same,IC50,[21],510 nM
COc1ccc(S(=O)(=O)Nc2cccnc2Nc2ccc(O)cc2)cc1 [ABT-751],IC50,HT-29 [11],210 nM
same,IC50,[21],2200 nM
CC[C@]1(O)C[C@H]2CN(CCc3c([nH]c4ccccc34)[C@@](C(=O)OC)(c3cc4c(cc3OC)N(C=O)[C@H]3[C@@](O)(C(=O)OC)[C@H](OC(C)=O)[C@]5(CC)C=CCN6CC[C@]43[C@@H]65)C2)C1 [VINCRISTINE],Activity,CAL-33 [22],14.29%
same,Activity,CAL-33 [23],20.5%
same,Activity,CAL-33 [24],72.5%
same,Activity,HT-29 [8],5.97%
same,Activity,HT-29 [10],16.43%
same,Activity,CAL-33 [25],17.13%
same,Activity,HT-29 [26],72.53%
same,Activity,HT-29 [19],4.65%
